The source made the active and inactive calls. No cut-off for these calls is given here.

The test system of one data set is Mus musculus. The data set can be described thus: In vivo inhibition of Src phosphorylation in tumor of SCID mouse xenografted with human MDA-MB-231 cells at 30 mg/kg/day, po administered for 18 days measured post last dose by immunohistochemical analysis relative to vehicle-treated control. It is filed as functional, organism-based. Put shortly:
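SCID mice carrying subcutaneous MDA-MB-231 xenografts received oral dosing once daily for 18 days (vehicle 25% PEG400 plus 5% DMSO in sterile water); at the end, tumors formalin-fixed and paraffin-embedded, 4–8 μm sections immunostained (Ki67, phospho-proteins) or TUNEL/AP-Red labelled, and compared with control.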
Background: A xenograft is tissue or cells of one species grown in another, often human tumour cells in immunodeficient mice.

Data set [1] has as its system MDA-MB-231. The data set can be described thus: Antiinvasive activity against human MDA-MB-231 cells at 0.1 uM after 24 hrs by transwell assay. It is filed as functional, cell-based.
Another data set deals with MCF7. The data set can be described thus: Cytotoxicity against human MCF7 cells assessed as cell viability after 72 hrs by MTT assay. It is filed as functional, cell-based. The conditions noted are these: MCF7, 72 h.
The target in data set [2] is Serine/threonine-protein kinase PAK 1 (Homo sapiens, UniProt Q13153). The data set can be described thus: Inhibition of human PAK1. Put shortly:
(§1)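 Recombinant human protein kinases screened through the Eurofins KinaseProfiler service. IC50 values are means of two independent experiments.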

Data set [3] is described as follows: Terminal half life in Sprague-Dawley rat at 10 mg/kg, po by LC/MS analysis. It is filed as ADME, organism-based. Set-up: dose 10 mg/kg, route oral. The conditions noted are these: in vivo, read-out: beta t1/2 (converted). A digest of the protocol:
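Male Sprague-Dawley rats fitted with jugular vein catheters and fasted overnight, then given a single 10 mg/kg oral gavage dose; n=5. Serial blood samples were spun at once to plasma and analysed by LC-MS/MS. Noncompartmental parameters were fitted.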

Data set [4] has as its target Mitogen-activated protein kinase 8 (Homo sapiens, UniProt P45983). The data set can be described thus: Inhibition of human JNK1alpha1. Put shortly:
as §1

For data set [5], the system named is MDA-MB-231. The data set can be described thus: Induction of apoptosis in human MDA-MB-231 cells assessed as early apoptotic cells at 0.3 uM after 48 hrs by annexin V-FITC/propidium iodide staining-based flow cytometric analysis (reference value: […]). It is filed as functional. Background: In flow cytometry, cells or beads pass a laser one at a time.
Data set [6] deals with Phosphatidylinositol 4,5-bisphosphate 3-kinase catalytic subunit alpha isoform (Homo sapiens, UniProt P42336). The data set can be described thus: Inhibition of human PI3Kalpha. Put shortly: as §1
Chain of Phosphatidylinositol 4,5-bisphosphate 3-kinase catalytic subunit alpha isoform (P42336 whole entry, canonical isoform): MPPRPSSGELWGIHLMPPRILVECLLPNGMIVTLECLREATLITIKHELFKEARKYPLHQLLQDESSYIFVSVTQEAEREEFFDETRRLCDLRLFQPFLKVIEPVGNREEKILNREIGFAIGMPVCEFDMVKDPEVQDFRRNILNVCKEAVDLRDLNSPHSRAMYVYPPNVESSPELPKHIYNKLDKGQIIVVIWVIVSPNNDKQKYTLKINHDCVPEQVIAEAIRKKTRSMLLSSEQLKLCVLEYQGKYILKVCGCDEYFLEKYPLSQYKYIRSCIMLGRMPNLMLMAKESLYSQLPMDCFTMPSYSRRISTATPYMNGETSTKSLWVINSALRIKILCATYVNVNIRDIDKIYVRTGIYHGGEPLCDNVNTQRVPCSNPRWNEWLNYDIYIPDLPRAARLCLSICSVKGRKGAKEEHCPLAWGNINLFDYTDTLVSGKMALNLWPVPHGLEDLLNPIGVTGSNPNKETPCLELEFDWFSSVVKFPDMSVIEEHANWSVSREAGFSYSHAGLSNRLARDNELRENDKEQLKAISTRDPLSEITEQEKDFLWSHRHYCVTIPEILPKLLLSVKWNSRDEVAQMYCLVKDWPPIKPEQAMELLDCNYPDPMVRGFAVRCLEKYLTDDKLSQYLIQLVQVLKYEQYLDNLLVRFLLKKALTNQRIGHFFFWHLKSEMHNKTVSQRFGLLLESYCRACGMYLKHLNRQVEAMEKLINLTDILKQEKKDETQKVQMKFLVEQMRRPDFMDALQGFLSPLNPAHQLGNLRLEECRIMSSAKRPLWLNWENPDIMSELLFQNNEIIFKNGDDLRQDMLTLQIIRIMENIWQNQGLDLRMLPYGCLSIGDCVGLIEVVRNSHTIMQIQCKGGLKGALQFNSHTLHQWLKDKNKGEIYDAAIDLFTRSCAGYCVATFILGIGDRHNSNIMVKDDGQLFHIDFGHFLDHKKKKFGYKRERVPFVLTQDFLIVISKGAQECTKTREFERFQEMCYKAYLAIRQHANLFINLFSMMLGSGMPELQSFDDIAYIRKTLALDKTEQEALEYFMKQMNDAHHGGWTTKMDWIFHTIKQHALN
Data set [7] in a line: Cytotoxicity against human HBL1 cells assessed as cell viability after 72 hrs by MTT assay. It is filed as functional, cell-based. The conditions noted are these: HBL1, 72 h. In general terms: Formazan colour is commonly taken as a measure of viable cells.
Data set [8] addresses NUAK family SNF1-like kinase 1 (Homo sapiens, UniProt O60285). The data set can be described thus: Inhibition of human Ark5. A digest of the protocol:
as §1

Data set [9] has as its target Dual specificity mitogen-activated protein kinase kinase 1 (Homo sapiens, UniProt Q02750). Briefly: Inhibition of human MEK1. A digest of the protocol: as §1
Data set [10] relates to MDA-MB-231. Briefly: Induction of apoptosis in human MDA-MB-231 cells assessed as viable cells at 0.1 uM after 24 hrs by annexin V-FITC/propidium iodide staining-based flow cytometric analysis (reference value: 95.5%). The settings on record: MDA-MB-231, 24 h, read-out: Activity. It is filed as functional.
The test system of data set [11] is MDA-MB-231. Briefly: Inhibition of MEK phosphorylation in human MDA-MB-231 cells at 0.001 to 1 uM after 20 hrs by Western blot analysis. It is filed as cell-based. A digest of the protocol: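 MDA-MB-231 cells exposed to a concentration series for 20 h at 37 °C, then washed in ice-cold saline and lysed in RIPA buffer with protease cocktail. Lysates were cleared at 12 000 rpm for 10 min at 4 °C and protein measured by Bradford. Equal protein was run on SDS-PAGE, transferred to PVDF and immunoblotted for phospho-proteins.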

The target in data set [12] is Serine/threonine-protein kinase mTOR (Homo sapiens, UniProt P42345). Briefly: Inhibition of human mTOR. A digest of the protocol:
as §1

Data set [13] concerns MDA-MB-231. Briefly: Induction of apoptosis in human MDA-MB-231 cells assessed as late apoptotic cells at 0.1 uM after 48 hrs by annexin V-FITC/propidium iodide staining-based flow cytometric analysis (reference value: 4.25%). It is filed as functional.

Chain of Serine/threonine-protein kinase PAK 1 (Q13153 whole entry): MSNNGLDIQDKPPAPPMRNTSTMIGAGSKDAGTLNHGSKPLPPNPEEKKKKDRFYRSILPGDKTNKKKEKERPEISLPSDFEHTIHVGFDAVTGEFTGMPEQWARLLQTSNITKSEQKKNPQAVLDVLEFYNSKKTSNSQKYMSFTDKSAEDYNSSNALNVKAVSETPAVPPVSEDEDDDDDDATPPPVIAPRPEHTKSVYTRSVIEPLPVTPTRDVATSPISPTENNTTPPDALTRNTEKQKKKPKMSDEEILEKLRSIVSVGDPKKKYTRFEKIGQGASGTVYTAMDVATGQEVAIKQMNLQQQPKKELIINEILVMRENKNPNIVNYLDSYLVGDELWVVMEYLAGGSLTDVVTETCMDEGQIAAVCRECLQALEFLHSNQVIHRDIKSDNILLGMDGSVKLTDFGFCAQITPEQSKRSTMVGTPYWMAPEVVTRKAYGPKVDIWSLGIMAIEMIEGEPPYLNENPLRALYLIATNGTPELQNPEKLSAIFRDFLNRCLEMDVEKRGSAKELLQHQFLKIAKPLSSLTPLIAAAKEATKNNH
Chain of Dual specificity mitogen-activated protein kinase kinase 1 (Q02750 whole entry): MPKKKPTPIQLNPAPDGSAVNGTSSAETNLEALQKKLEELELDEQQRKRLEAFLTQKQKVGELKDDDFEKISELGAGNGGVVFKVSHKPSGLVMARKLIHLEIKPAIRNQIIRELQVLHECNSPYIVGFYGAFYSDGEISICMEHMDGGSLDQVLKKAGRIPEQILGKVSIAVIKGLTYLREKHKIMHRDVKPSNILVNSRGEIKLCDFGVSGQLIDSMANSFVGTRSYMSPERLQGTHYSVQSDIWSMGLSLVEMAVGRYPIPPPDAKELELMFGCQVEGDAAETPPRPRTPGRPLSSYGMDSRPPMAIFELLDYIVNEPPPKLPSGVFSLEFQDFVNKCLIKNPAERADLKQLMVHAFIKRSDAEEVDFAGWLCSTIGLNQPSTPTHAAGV
Chain of NUAK family SNF1-like kinase 1 (O60285 whole entry): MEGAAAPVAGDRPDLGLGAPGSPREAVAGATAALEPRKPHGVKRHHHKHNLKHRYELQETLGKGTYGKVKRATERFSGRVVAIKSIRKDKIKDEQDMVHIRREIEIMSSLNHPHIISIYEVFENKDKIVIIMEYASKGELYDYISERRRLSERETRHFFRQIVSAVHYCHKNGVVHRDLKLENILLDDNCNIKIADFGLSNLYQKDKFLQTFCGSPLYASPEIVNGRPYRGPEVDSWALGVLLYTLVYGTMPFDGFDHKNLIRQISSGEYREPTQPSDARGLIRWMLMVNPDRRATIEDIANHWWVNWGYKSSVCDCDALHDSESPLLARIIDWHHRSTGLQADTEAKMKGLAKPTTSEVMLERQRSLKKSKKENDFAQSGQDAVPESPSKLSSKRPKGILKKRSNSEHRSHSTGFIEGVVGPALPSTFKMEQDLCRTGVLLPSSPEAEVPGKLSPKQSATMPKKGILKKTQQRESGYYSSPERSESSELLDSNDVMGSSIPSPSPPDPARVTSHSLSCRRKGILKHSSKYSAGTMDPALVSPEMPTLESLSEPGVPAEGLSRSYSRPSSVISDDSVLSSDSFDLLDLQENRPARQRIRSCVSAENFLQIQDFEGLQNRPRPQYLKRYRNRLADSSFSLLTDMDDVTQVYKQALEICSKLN
Chain of Mitogen-activated protein kinase 8 (P45983 whole entry, looked up): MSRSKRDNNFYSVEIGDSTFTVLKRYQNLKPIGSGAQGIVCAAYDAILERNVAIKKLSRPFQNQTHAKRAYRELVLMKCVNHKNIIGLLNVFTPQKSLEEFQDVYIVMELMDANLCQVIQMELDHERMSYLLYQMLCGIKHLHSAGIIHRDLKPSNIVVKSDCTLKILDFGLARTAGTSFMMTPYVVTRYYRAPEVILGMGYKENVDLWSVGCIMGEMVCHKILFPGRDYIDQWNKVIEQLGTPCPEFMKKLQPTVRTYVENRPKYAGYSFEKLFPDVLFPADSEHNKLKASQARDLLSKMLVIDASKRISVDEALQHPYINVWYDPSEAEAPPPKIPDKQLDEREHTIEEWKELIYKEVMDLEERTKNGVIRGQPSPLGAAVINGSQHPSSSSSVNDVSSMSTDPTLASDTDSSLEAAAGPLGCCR

What is called IC50 is the point on the concentration scale where inhibition reaches its midpoint. Take `CCn1nc(C#Cc2cc(C(=O)Nc3ccc(CN4CCN(C)CC4)c(C(F)(F)F)c3)ccc2C)c2c(N)ncnc21`: the inhibition result in the data set on Mus musculus and with MDA-MB-231 [11] was “Active” throughout. Also, in the data set on MDA-MB-231 [1], the outcome was Active. Moreover, the IC50 with MCF7 was 7.25 µM; in [2] it was > 10 µM; in [4], > 10 µM; in data set [6] it was > 10 µM; in data set [7] it was 10 µM; in data set [8], > 10 µM. The IC50 in data set [9] and in [12] was > 10 µM in each case. Further, in data set [3], the half-life was 12.8 h. For the same compound, the values for the Activity with MDA-MB-231 [5] and with MDA-MB-231 [13] were 24.1% and 15.9%, respectively. The viability at 0.1 µM with MDA-MB-231 [10] amounted to 79.1%.

Values taken from ChEMBL document CHEMBL3425429.
